According to ChEMBL document CHEMBL2176979, “Ligand-based design, synthesis, and biological evaluation of 2-aminopyrimidines, a novel series of receptor for advanced glycation end products (RAGE) inhibitors” (J Med Chem, 2012):
Calls of active or inactive are those of the source. The rule behind the calls is not given here.

Assays:
[1] = molecular target: T1, Advanced glycosylation end product-specific receptor (Homo sapiens, UniProt Q15109); assay: Inhibition of human recombinant biotinylated receptor for advanced glycation end product expressed in Escherichia coli DE3 assessed as inhibition of binding to amyloid beta (1 to 42) at 20 uM after 60 mins by TMB-ELISA
Summary of the method: (§1)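 Biotinylated human RAGE (1 μg, made in Origami2(DE3) with BirA) incubated on a streptavidin plate with oligomeric Aβ (10 μM stock pre-aggregated 24 h at 4 °C; 1 μL per well). Compound 20 μM in TBS-T/2.5% BSA, 60 min at ambient temperature. Bound Aβ detected with HRP-4G8 (1:1000) for 60 min, then TMB, read at 450 nm. Duplicates, mean ± SD.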

Mus musculus [2] = assay: Reduction in human amyloid beta (1 to 42) level in ICR mouse plasma at 25 mg/kg, ip administered 20 mins prior to human amyloid beta (1 to 40)-injection measured after 30 mins by ELISA relative to control; format: functional; parameters: scale not given: the % may be the effect or the level left; settings: route intraperitoneal, in the assay text read “human amyloid beta (1 to 42)-injection” for “human amyloid beta (1 to 40)-injection”
Summary of the method: (§2)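 Male ICR mice, 3 months old (n = 4), given test compound 25 mg/kg or vehicle ip. After 20 min, 200 μL of 25 μM human Aβ1−42 in PBS injected into the tail vein and left to circulate 30 min. Retro-orbital blood taken into EDTA tubes before sacrifice. Human Aβ measured in brain extracts (pg/mg protein) and plasma (ng/mL).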

[3] = molecular target: Advanced glycosylation end product-specific receptor (Rattus norvegicus) (UniProt Q63495); assay: Inhibition of receptor for advanced glycation end product binding to amyloid beta 42 in rat C6 cells assessed as NFkappaB activation at 0.1 to 10 uM after 18 hrs by reporter gene assay; format: cell-based
Mus musculus [4] = assay: Inhibition of RAGE-mediated influx of human amyloid beta (1 to 42) into ICR mouse brain at 25 mg/kg, ip administered 20 mins prior to human amyloid beta (1 to 42)-injection measured after 30 mins by ELISA relative to control
C6 = assay: Cytotoxicity against rat C6 cells at 0.1 to 10 uM after 18 hrs; format: cell-based; settings: c6, 18 h
[5] = molecular target: T1, Advanced glycosylation end product-specific receptor; assay: Inhibition of human recombinant biotinylated receptor for advanced glycation end product expressed in Escherichia coli DE3 assessed as inhibition of binding to amyloid beta (1 to 42) after 60 mins by TMB-ELISA; summary of the method: as §1
Mus musculus [6] = assay: Antialzheimer activity in transgenic mouse expressing PS1/APP swedish mutant assessed as soluble amyloid beta (1 to 42) level per mg of protein in brain at 50 mg/kg/day, po for 3 months by ELISA (reference value: 17.34 +/- 5.17 ng per mg of protein); format: functional
Mus musculus [7] = assay: Inhibition of RAGE-mediated influx of human amyloid beta (1 to 42) into ICR mouse brain at 25 mg/kg, ip administered 20 mins prior to human amyloid beta (1 to 40)-injection measured after 30 mins by ELISA relative to control; format: functional; settings: in the assay text read “human amyloid beta (1 to 42)-injection” for “human amyloid beta (1 to 40)-injection”, route intraperitoneal; summary of the method: as §2
Mus musculus [8] = assay: Antialzheimer activity in transgenic mouse expressing PS1/APP swedish mutant assessed as insoluble amyloid beta (1 to 40) level per mg of protein in brain at 50 mg/kg/day, po for 3 months by ELISA (reference value: 137.38+/- 58.13 ng per mg of protein); format: functional
Mus musculus [9] = assay: Antialzheimer activity in transgenic mouse expressing PS1/APP swedish mutant assessed as insoluble amyloid beta (1 to 42) level per mg of protein in brain at 50 mg/kg/day, po for 3 months by ELISA (reference value: 513.73 +/- 219.56 ng per mg of protein); format: functional
Mus musculus [10] = assay: Toxicity against transgenic mouse expressing PS1/APP swedish mutant assessed as lethality at 50 mg/kg/day, po administered for 3 months measured after 2 months; format: organism-based; parameters: route oral; settings: in vivo, 1461 h
Summary of the method: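 Male APPsw/PS1 transgenic mice, 6 months old (n = 4−5), dosed by oral gavage at 50 mg/(kg·day) until 9 months of age. Lethality was recorded as a side effect during the study. Cognitive function (Y-maze spontaneous alternation) was assessed after 2 months of dosing.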

Mus musculus [11] = assay: Antialzheimer activity in transgenic mouse expressing PS1/APP swedish mutant assessed as soluble amyloid beta (1 to 40) level per mg of protein in brain at 50 mg/kg/day, po for 3 months by ELISA (reference value: 8.66 +/- 1.81 ng per mg of protein); format: functional
Mus musculus [12] = assay: Procognitive activity in transgenic mouse expressing PS1/APP swedish mutant assessed as spontaneous alteration at 50 mg/kg/day, po administered for 3 months measured after 2 months by Y maze test (reference value: 50.95 +/- 10.8%); format: functional
[13] = molecular target: T1, Advanced glycosylation end product-specific receptor; assay: Binding affinity to human recombinant biotinylated receptor for advanced glycation end product expressed in Escherichia coli DE3 after 1 min by surface plasmon resonance assay
Summary of the method: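 SPR with biotinylated RAGE captured to saturation on Neutravidin-coated chip channels, with a blank reference channel. Running buffer TBS (pH 7.4) with 0.05% Tween 20. Compounds serially diluted 50 to 3.1 μM in 2% DMSO, injected 1 min at 100 μL/min, then 400 s buffer dissociation. Responses reference-subtracted. Constants from a global Langmuir 1:1 fit.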

Sequence of Advanced glycosylation end product-specific receptor (Rattus norvegicus) (Q63495 whole entry): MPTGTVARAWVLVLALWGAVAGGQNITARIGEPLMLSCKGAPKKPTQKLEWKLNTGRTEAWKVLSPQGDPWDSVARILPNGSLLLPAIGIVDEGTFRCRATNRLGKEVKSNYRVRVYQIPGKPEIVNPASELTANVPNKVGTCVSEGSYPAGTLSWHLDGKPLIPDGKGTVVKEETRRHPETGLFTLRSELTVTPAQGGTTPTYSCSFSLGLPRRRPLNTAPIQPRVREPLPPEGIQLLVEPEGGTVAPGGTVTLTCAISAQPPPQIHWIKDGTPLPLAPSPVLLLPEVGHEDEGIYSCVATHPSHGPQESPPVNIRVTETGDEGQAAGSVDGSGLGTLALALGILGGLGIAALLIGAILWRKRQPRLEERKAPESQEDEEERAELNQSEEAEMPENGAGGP
T1 sequence (Q15109 whole entry): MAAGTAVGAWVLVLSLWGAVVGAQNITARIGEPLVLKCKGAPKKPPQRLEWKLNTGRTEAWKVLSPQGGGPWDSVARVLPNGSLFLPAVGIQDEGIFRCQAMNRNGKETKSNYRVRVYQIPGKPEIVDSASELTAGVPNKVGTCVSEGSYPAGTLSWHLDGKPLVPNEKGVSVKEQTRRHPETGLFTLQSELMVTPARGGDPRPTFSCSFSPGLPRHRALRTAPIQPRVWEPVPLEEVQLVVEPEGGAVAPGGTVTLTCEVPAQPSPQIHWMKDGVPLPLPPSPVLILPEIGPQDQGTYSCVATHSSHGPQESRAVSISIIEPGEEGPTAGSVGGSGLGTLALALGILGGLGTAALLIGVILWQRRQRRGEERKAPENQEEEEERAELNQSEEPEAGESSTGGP

Row | Compound | inhibition [1] | other results
1 | CCN(CC)CCOc1ccc(Nc2nc(-c3ccc(Cl)cc3)cc(-c3ccc(Cl)cc3)n2)cc1 | 33.6% | 
2 | CCN(CC)CCCCNc1nc(C)c(OCc2ccccc2)c(C)n1 | inactive | 
3 | CCN(CC)CCCC(=O)Nc1nc(C)c(OC)c(C)n1 | inactive | 
4 | CCN(CC)CCOc1ccc(Nc2nc(C)cc(-c3ccc(Oc4ccc5ccccc5c4)cc3)n2)cc1 | 21.4% | 
5 | CCN(CC)CCOc1cccc(Nc2nc(C)cc(-c3ccc(OCCC4CCCCC4)cc3)n2)c1 | 49.6% | Activity (Mus musculus [2]): 5%; inhibition [3]: Active; inhibition in vivo at 25 mg/kg (Mus musculus [4]): 12.1%; Activity (C6): Non-toxic
6 | Cc1nc(NC(=O)CCCO)nc(C)c1OCc1ccccc1 | inactive | 
7 | CCN(CC)CCOc1ccc(Nc2nc(C)cc(-c3ccc(OCCc4ccc(Cl)cc4)cc3)n2)cc1 | inactive | 
8 | CCN(CC)CCOc1cccc(Nc2nc(-c3ccc(Cl)cc3)cc(N3CCOCC3)n2)c1 | 3.1% | 
9 | CCN(CC)CCOc1ccccc1Nc1nc(-c2ccc(Cl)cc2)cc(-c2ccc(Cl)cc2)n1 | 70.8% | Activity (Mus musculus [2]): 2.8%; inhibition [3]: Active; inhibition in vivo at 25 mg/kg (Mus musculus [4]): 18.3%; IC50 [5]: 4.6 µM; Activity (C6): Non-toxic
10 | COc1c(C)nc(NC(=O)CCCC(=O)O)nc1C | inactive | 
11 | CCN(CC)CCOc1ccccc1Nc1nc(C)cc(-c2ccc(Cl)cc2)n1 | 47.2% | 
12 | CCN(CC)CCOc1ccc(Nc2nc(C)cc(Nc3ccccc3)n2)cc1 | 32.7% | 
13 | CCN(CC)CCOc1cccc(Nc2nc(-c3ccc(Cl)cc3)cc(N3CCCCC3)n2)c1 | 17.1% | 
14 | CCN(CC)CCCCNc1nc(C)c(O)c(C)n1 | inactive | 
15 | CCN(CC)CCOc1ccc(Nc2nc(C)cc(-c3ccc(OCc4ccc(Cl)cc4)cc3)n2)cc1 | 12.7% | 
16 | CCN(CC)CCOc1ccc(Nc2nc(C)cc(-c3ccc(OCCc4ccccc4)cc3)n2)cc1 | inactive | 
17 | Cc1nc(NC(=O)CCCC(=O)O)nc(C)c1OCc1ccccc1 | inactive | 
18 | CCN(CC)CCOc1ccc(Nc2nc(C)cc(N3CCCCC3)n2)cc1 | 43.3% | 
19 | CCN(CC)CCOc1ccc(Nc2nc(C)c(OCc3ccccc3)c(C)n2)cc1 | 14.6% | 
20 | CCN(CC)CCOc1cccc(Nc2nc(C)cc(-c3ccc(OC4CCCCC4)cc3)n2)c1 | 45.6% | 
21 | CCN(CC)CCCC(=O)Nc1nc(C)c(OCc2ccccc2)c(C)n1 | inactive | 
22 | CCN(CC)CCOc1cccc(Nc2nc(-c3ccc(Cl)cc3)cc(-c3ccc(Cl)cc3)n2)c1 | 54% | Activity (Mus musculus [2]): 3.7%; inhibition [3]: Active; IC50 [5]: 16.5 µM; Activity (C6): Non-toxic; Activity (Mus musculus [6]): 12 ng/mg; inhibition in vivo at 25 mg/kg (Mus musculus [7]): 34.3%; Activity (Mus musculus [8]): 98.5 ng/mg; Activity (Mus musculus [9]): 354 ng/mg; Activity (Mus musculus [10]): Non-toxic; Activity (Mus musculus [11]): 6.25 ng/mg; Activity (Mus musculus [12]): 63.6%; Activity [13]: Dose-dependent effect; Kd [13]: 102 µM
23 | CCN(CC)CCOc1ccc(Nc2nc(C)cc(-c3ccc(OC)cc3)n2)cc1 | 31.7% | 
24 | CCN(CC)CCOc1cccc(Nc2nc(-c3ccc(Cl)cc3)cc(N3CCN(C)CC3)n2)c1 | 4.5% | 

Now from value to compound, other results behind:

Row | inhibition [1] | Compound | other results
25 | 30.6% | CCN(CC)CCOc1ccc(Nc2nc(C)cc(C3CCCCC3)n2)cc1 | 
26 | 21.1% | CCN(CC)CCOc1ccc(Nc2nc(C)cc(-c3ccc(Oc4ccc(Cl)cc4)cc3)n2)cc1 | 
27 | 32.7% | CCN(CC)CCOc1ccc(Nc2nc(C)cc(-c3ccc(OCCC4CCCCC4)cc3)n2)cc1 | 
28 | inactive | COc1c(C)nc(NC(=O)CCCO)nc1C | 
29 | 16.2% | CCN(CC)CCOc1ccc(Nc2nc(C)c(O)c(C)n2)cc1 | 
30 | 30.9% | CCN(CC)CCOc1cccc(Nc2nc(C)cc(-c3ccc(OC)cc3)n2)c1 | 
31 | 37.1% | CCN(CC)CCOc1ccc(Nc2nc(C)cc(-c3ccc(Cl)cc3)n2)cc1 | 
32 | 16% | CCN(CC)CCOc1ccc(Nc2nc(C)cc(C)n2)cc1 | 
33 | inactive | CCN(CC)CCCCNc1nc(C)c(OC)c(C)n1 | 
34 | 20.8% | CCN(CC)CCOc1cccc(Nc2nc(C)cc(C)n2)c1 | 
35 | 41.6% | CCN(CC)CCOc1cccc(Nc2nc(C)cc(-c3ccc(Cl)cc3)n2)c1 | 
36 | 33% | CCN(CC)CCOc1ccc(Nc2nc(C)cc(-c3ccccc3)n2)cc1 | 
37 | 26.3% | CCN(CC)CCOc1cccc(Nc2nc(-c3ccc(Cl)cc3)cc(-n3cccc3)n2)c1 | 
38 | 32.6% | CCN(CC)CCOc1ccc(Nc2nc(C)cc(-c3ccc(OC4CCCCC4)cc3)n2)cc1 | 
39 | inactive | CCN(CC)CCCC(=O)Nc1nc(C)c(O)c(C)n1 | 
